“And” between values parts separate entries of the source, which are not always exact repeats. Identical values can stand only once.
Key:
[1] = molecular target: T1, 5-hydroxytryptamine receptor 1A (Rattus norvegicus, UniProt P19327); assay: Inhibitory activity against 5-hydroxytryptamine 1A receptor in rats, using [3H]8-OH-DPAT as radioligand
T1 sequence (P19327 whole entry): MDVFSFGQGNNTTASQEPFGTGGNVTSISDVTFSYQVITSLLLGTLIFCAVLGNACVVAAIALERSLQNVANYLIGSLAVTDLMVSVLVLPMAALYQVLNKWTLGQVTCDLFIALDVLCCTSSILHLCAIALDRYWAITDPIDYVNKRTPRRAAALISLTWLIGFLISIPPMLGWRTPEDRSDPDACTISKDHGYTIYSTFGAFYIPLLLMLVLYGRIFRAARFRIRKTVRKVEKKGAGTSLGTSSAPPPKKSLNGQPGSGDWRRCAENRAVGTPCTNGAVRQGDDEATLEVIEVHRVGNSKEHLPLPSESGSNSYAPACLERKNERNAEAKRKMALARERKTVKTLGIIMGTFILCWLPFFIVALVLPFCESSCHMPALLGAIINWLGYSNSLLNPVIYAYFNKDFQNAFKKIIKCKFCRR
In short: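 Rat whole-brain membranes (minus brainstem and cerebellum) in 50 mM Tris pH 8.0 with 120 mM NaCl, 4 mM CaCl2, 4 mM MgCl2 and 10 μM pargyline. Rapid filtration, then scintillation counting. Nonspecific binding defined with 10 μM 5-HT. IC50 by semi-log plot and linear regression.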

[2] = molecular target: D(2) dopamine receptor (Rattus norvegicus, UniProt P61169); assay: Inhibitory activity against Dopamine receptor D2 in rats using [3H]spiperone as radioligand
Chain of D(2) dopamine receptor (P61169 whole entry): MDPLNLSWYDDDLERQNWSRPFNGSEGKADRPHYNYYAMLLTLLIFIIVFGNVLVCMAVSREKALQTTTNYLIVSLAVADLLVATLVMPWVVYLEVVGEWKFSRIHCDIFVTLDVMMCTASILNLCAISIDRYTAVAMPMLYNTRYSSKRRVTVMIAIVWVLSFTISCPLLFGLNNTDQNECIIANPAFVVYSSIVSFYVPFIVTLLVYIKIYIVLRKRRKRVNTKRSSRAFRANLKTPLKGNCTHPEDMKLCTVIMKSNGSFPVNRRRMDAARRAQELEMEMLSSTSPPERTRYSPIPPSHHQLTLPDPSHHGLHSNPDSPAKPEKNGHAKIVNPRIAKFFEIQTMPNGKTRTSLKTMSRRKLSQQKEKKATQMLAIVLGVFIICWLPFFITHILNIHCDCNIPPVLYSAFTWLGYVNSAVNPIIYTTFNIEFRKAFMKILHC
In short: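 Rat striatal membranes in 50 mM potassium phosphate buffer pH 7.4 were incubated with 0.5 nM [3H]spiperone for 10 min at 37 °C. Specific binding was defined with 10 μM 6,7-ADTN.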

[3] = test system: Rattus norvegicus; assay: Effect evaluated in vivo on 5-HTP accumulation in limbic system at a dose uM/kg(sc); type: functional
In short: (§1)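 Male Sprague-Dawley rats (200–300 g) were pretreated with reserpine 5 mg/kg sc 18 h before. Test compound was given sc at 5 mL/kg in neutral solution. 5-HT synthesis rate was indexed by […] 5-HTP accumulation after decarboxylase inhibition with NSD 1015, measured by HPLC-electrochemical detection. Dose-response used 4–6 dose levels, n = 4.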

[4] = test system: Rattus norvegicus; assay: Effect evaluated in vivo on 5-HTP accumulation in corpus striatum at a dose uM/kg(sc); type: functional
In short: (§2)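 Male Sprague-Dawley rats (200–300 g) were pretreated with reserpine 5 mg/kg sc 18 h beforehand. Test drug was given at neutral pH, 5 mL/kg. Aromatic amino acid decarboxylase was blocked with NSD 1015. 5-HTP in the dissected brain region was assayed by HPLC with electrochemical detection.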

[5] = test system: Rattus norvegicus; assay: Effect evaluated in vivo on 5-HTP accumulation in NE-rich hemispheres at a dose uM/kg(sc); type: functional; in short: as §2
[6] = test system: Rattus norvegicus; assay: The compound was tested in vivo for locomotor activity in rats at 50 umol/kg after subcutaneous administration; type: functional
In short: (§3)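 Male Sprague-Dawley rats received reserpine 5 mg/kg sc in the neck 18 h before testing. Test compound was given sc in the neck (n = 4). Rats were placed singly in photocell motility meters immediately after dosing, and counts were accumulated over 30 min (tests 9 a.m.–1 p.m.). Gross behaviour, including 5-HT syndrome, was observed throughout.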

[7] = test system: Rattus norvegicus; assay: Effect evaluated in vivo on DA synthesis in limbic system at ED50 umol/kg after peroral administration; type: functional
In short: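 Oral dosing in male Sprague-Dawley rats (200–300 g) pretreated with reserpine 5 mg/kg sc 18 h before. After decarboxylase inhibition with NSD 1015, brain 5-HTP or dopa accumulation (HPLC-electrochemical detection) indexed 5-HT synthesis, DA synthesis (limbic) or NE synthesis (hemispheres, mainly cortex).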

[8] = test system: Rattus norvegicus; assay: Effect evaluated in vivo on DA synthesis in limbic system at ED50 umol/kg after subcutaneous administration; type: functional
In short: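 Male Sprague-Dawley rats (200–300 g) pretreated with reserpine (5 mg/kg sc, 18 h before), then given the test drug sc; neutral solutions at 5 mL/kg. Dopa accumulation after decarboxylase inhibition with NSD 1015 indexes DA synthesis rate in limbic tissue, assayed by HPLC with electrochemical detection.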

[9] = test system: Rattus norvegicus; assay: Effect evaluated in vivo on 5-HT synthesis in limbic system at ED50 umol/kg after subcutaneous administration; conditions: sc
[10] = test system: Rattus norvegicus; assay: The compound was tested in vivo for locomotor activity in rats at 0.2 umol/kg after subcutaneous administration
[11] = test system: Rattus norvegicus; assay: Effect evaluated in vivo on 5-HTP accumulation in limbic system at a dose 25 umol/kg (s.c.); type: functional; in short: as §1
[12] = test system: Rattus norvegicus; assay: Effect evaluated in vivo on 5-HTP accumulation in limbic system at a dose 6.25 umol/kg (s.c.); type: functional; in short: as §1
[13] = test system: Rattus norvegicus; assay: Effect evaluated in vivo on NE synthesis in NE-rich hemispheres at a 0.20 dose uM/kg(sc); type: functional
In short: (§4)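 Rats pretreated with reserpine 5 mg/kg sc 18 h before received test compound sc at 5 mL/kg in neutral solution. After decarboxylase inhibition with NSD 1015, dopa accumulation in hemispheres (mainly cortex) was measured by HPLC-electrochemical detection as an index of NE synthesis. Dose-response used 4–6 dose levels, n = 4.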

[14] = test system: Rattus norvegicus; assay: Effect evaluated in vivo on NE synthesis in NE-rich hemispheres at a 0.39 dose uM/kg(sc); type: functional; in short: as §4
[15] = test system: Rattus norvegicus; assay: Effect evaluated in vivo on NE synthesis in NE-rich hemispheres at a 1.56 dose uM/kg(sc); type: functional; in short: as §4
[16] = test system: Rattus norvegicus; assay: Effect evaluated in vivo on NE synthesis in NE-rich hemispheres at a 25 dose uM/kg(sc); type: functional; in short: as §4
[17] = test system: Rattus norvegicus; assay: Effect evaluated in vivo on NE synthesis in NE-rich hemispheres at a 6.25d ose uM/kg(sc); type: functional; in short: as §4
[18] = test system: Rattus norvegicus; assay: Effect evaluated in vivo on 5-HTP accumulation in corpus striatum at a dose 25 umol/kg (s.c.); type: functional; in short: as §2
[19] = test system: Rattus norvegicus; assay: Effect evaluated in vivo on 5-HTP accumulation in limbic system after subcutaneous administration; type: functional; conditions: sc; in short: as §2
[20] = test system: Rattus norvegicus; assay: Effect evaluated in vivo on NE synthesis in NE-rich hemispheres after subcutaneous administration; type: functional; conditions: sc; in short: as §4
[21] = test system: Rattus norvegicus; assay: Effect evaluated in vivo on 5-HTP accumulation in corpus striatum at a dose 6.25 umol/kg (s.c.); type: functional; in short: as §2
[22] = test system: Rattus norvegicus; assay: Effect evaluated in vivo on 5-HTP accumulation in limbic system at a dose 0.20 umol/kg (s.c.); type: functional; in short: as §2
[23] = test system: Rattus norvegicus; assay: Effect evaluated in vivo on 5-HTP accumulation in limbic system at a dose 0.39 umol/kg (s.c.); type: functional; in short: as §2
[24] = test system: Rattus norvegicus; assay: Effect evaluated in vivo on 5-HTP accumulation in limbic system at a dose 1.56 umol/kg (s.c.); type: functional; in short: as §1
[25] = test system: Rattus norvegicus; assay: Effect evaluated in vivo on 5-HTP accumulation in corpus striatum after subcutaneous administration; type: functional; conditions: sc; in short: as §2
[26] = test system: Rattus norvegicus; assay: Effect evaluated in vivo on 5-HTP accumulation in corpus striatum at a dose 0.20 umol/kg (s.c.); type: functional; in short: as §2
[27] = test system: Rattus norvegicus; assay: The compound was tested in vivo for locomotor activity in rats at 25 umol/kg after subcutaneous administration; type: functional; in short: as §3
[28] = test system: Rattus norvegicus; assay: Effect evaluated in vivo on 5-HTP accumulation in corpus striatum at a dose 0.39 umol/kg (s.c.); type: functional; in short: as §2
[29] = test system: Rattus norvegicus; assay: Effect evaluated in vivo on 5-HTP accumulation in limbic system at a dose 3.1 umol/kg (s.c.); type: functional; in short: as §1
[30] = test system: Rattus norvegicus; assay: Effect evaluated in vivo on 5-HTP accumulation in limbic system at a dose 50 umol/kg (s.c.); type: functional; in short: as §1
[31] = test system: Rattus norvegicus; assay: Effect evaluated in vivo on 5-HTP accumulation in NE-rich hemispheres at a 0.20 dose uM/kg(sc); type: functional; in short: as §2
[32] = test system: Rattus norvegicus; assay: Effect evaluated in vivo on 5-HTP accumulation in NE-rich hemispheres at a 0.78 dose uM/kg(sc); type: functional; in short: as §2
[33] = test system: Rattus norvegicus; assay: Effect evaluated in vivo on 5-HTP accumulation in corpus striatum at a dose 12.5 umol/kg (s.c.); type: functional; in short: as §2
[34] = test system: Rattus norvegicus; assay: Effect evaluated in vivo on 5-HTP accumulation in corpus striatum at a dose 3.1 umol/kg (s.c.); type: functional; in short: as §2
[35] = test system: Rattus norvegicus; assay: Effect evaluated in vivo on 5-HTP accumulation in corpus striatum at a dose 50 umol/kg (s.c.); type: functional; in short: as §2
[36] = test system: Rattus norvegicus; assay: Effect evaluated in vivo on 5-HTP accumulation in limbic system at a dose 0.78 umol/kg (s.c.); type: functional; in short: as §2
[37] = test system: Rattus norvegicus; assay: Effect evaluated in vivo on 5-HTP accumulation in limbic system at a dose 12.5 umol/kg (s.c.); type: functional; in short: as §1
[38] = test system: Rattus norvegicus; assay: Effect evaluated in vivo on 5-HTP accumulation in NE-rich hemispheres at a 12.5 dose uM/kg(sc); type: functional; in short: as §2
[39] = test system: Rattus norvegicus; assay: Effect evaluated in vivo on 5-HTP accumulation in NE-rich hemispheres at a 3.1 dose uM/kg(sc); type: functional; in short: as §2
[40] = test system: Rattus norvegicus; assay: Effect evaluated in vivo on 5-HTP accumulation in NE-rich hemispheres at a 50 dose uM/kg(sc); type: functional; in short: as §2
[41] = test system: Rattus norvegicus; assay: Effect evaluated in vivo on 5-HTP accumulation in corpus striatum at a dose 0.78 umol/kg (s.c.); type: functional; in short: as §2

CCCCN1CCc2cccc(O)c2CC1
IC50 [1]: 420 nM | IC50 [2]: 12000 nM | Control [3]: 84% | Control [4]: 111% | Control [5]: 108% | Locomotor activity [6]: 19

CCCN(CCC)C1CCc2cccc(O)c2C1 (stereo not drawn) [8-OH-DPAT]
ED50 [7]: 3 µM/kg and 7.9 µM/kg and 7.6 µM/kg | ED50 [8]: 0.052 µM/kg and 0.063 µM/kg | ED50 [9]: 0.052 µmol/kg | Locomotor activity [10]: 66

CCCN1CCc2cccc(O)c2CC1
IC50 [1]: 81 nM | IC50 [2]: > 100000 nM | Control [11]: 76% | Control [12]: 51% | Control [13]: 115% | Control [14]: 129% | Control [15]: 73% | Control [16]: 72% | Control [17]: 53% | Control [18]: 75% | ED50 [19]: 1.3 µmol/kg | ED50 [20]: 1.4 µmol/kg | Control [21]: 67% | Control [22]: 117% | Control [23]: 129% | Control [24]: 70% | ED50 [25]: 2.2 µmol/kg | Control [26]: 125% | Locomotor activity [27]: 102 | Control [28]: 135%

COc1cccc2c1CCN(C)CC2
IC50 [1]: 480 nM | IC50 [2]: 2300 nM | Control [29]: 108% | Control [30]: 67% | Control [31]: 126% | Control [32]: 81% | Control [33]: 74% | Control [34]: 89% | Control [35]: 72% | Control [22]: 110% | Control [36]: 93% | Control [37]: 86% | Control [38]: 76% | Control [39]: 93% | Control [40]: 80% | Control [26]: 98% | Control [41]: 97% | Locomotor activity [10]: 8

Source: ChEMBL document CHEMBL1125331, “6-Hydroxy-3-n-propyl-2,3,4,5-tetrahydro-1H-3-benzazepine and analogs: new centrally acting 5-HT1A receptor agonists” (J Med Chem, 1992)
